For data set [1] the following is noted: cited from earlier work.
Data set [2] has as its system MAO activity in Neuroscreen-1 (NS-1) cells. As to the kind of experiment: MAO activity in lysates of treated Neuroscreen-1. Format: cell-based, rat. The settings on record: deprenyl 1.0 μM, 12 hours. The procedure, abridged: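 NS-1 cells (rat PC12 subclone) in suspension culture were treated for 12 hours with test compound (100 µM), a selective MAO-B inhibitor reference (1.0 µM) or ethanol, alongside untreated controls. Lysates were prepared from the cells. MAO activity in the lysates was measured by fluorometric kynuramine deamination, with kynuramine at 80 µM for MAO-A and 50 µM for MAO-B.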

Data set [3] deals with T1, recombinant human MAO-B (Homo sapiens, UniProt P27338).
T1 sequence (P27338 1-520): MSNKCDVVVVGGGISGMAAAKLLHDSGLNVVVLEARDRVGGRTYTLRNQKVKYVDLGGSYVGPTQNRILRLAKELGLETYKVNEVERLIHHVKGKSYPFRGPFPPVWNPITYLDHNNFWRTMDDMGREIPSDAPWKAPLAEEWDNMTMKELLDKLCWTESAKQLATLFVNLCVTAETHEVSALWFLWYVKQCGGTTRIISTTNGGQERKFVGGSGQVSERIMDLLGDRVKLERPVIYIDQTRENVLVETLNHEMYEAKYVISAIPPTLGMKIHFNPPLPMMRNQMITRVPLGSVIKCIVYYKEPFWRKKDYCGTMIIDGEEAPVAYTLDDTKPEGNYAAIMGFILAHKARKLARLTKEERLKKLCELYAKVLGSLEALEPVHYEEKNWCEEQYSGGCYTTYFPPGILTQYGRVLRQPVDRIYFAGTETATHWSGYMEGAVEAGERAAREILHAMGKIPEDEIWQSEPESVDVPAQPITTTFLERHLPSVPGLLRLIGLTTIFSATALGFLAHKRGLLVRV
Put plainly: biochemical. Format: biochemical.

Data set [4] in a line: Solubility observation at the concentrations tested. The settings on record: at the concentrations tested in the MAO assays.
In a further data set the target is T2, recombinant human MAO-A (Homo sapiens, UniProt P21397).
T2 sequence (P21397 1-527): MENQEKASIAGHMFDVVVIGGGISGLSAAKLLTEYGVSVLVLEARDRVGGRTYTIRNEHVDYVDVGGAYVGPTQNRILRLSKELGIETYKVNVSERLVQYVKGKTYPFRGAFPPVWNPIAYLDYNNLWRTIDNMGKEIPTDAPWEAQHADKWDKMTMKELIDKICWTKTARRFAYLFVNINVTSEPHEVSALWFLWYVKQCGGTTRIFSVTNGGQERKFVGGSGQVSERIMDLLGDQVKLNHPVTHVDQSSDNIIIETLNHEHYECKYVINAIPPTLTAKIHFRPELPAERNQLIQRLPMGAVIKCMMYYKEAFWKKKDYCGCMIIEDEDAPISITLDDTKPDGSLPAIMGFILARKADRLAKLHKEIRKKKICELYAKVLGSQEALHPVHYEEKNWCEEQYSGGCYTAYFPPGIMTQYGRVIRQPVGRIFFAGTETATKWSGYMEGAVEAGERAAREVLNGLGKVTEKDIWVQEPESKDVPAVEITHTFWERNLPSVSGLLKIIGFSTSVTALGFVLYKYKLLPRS
As to the kind of experiment: Fluorometric kynuramine deamination assay, recombinant human MAO-A inhibition. Format: biochemical.

The target in data set [5] is T1, recombinant human MAO-B. Format: biochemical.
The target of data set [6] is T1, recombinant human MAO-B. Format: binding.
Data set [7] concerns the target T1, recombinant human MAO-B. Format: biochemical. The source holds these as a separate data set.
Setting [8] is: read-out: MAO-B IC50 (μM) ± S.D., kynuramine 50 μM, test compounds 0.01 to 100 μM, mean ± S.D. of triplicate.

Values joined by “and” are separate entries in the source; they are usually repeats but may differ in a detail not shown here. Identical values can stand only once. “Also recorded” adds a separate entry of the source. Like-named read-outs stand apart in the source and are kept apart here. Where only a bound is given, the exact number is not on record here.

The IC50 is the concentration that gives 50% inhibition. The Ki is the dissociation constant of the complex between target and ligand, obtained from inhibition or displacement.

Regarding `CCCCC/C=C\C/C=C\C/C=C\C/C=C\CCCCO` [arachidonoyl alcohol], the “critical micellar concentration (CMC)” value in data set [1] (ref 46) is 30 µM.
Consider `CCCCC/C=C\C/C=C\C/C=C\C/C=C\CCCC(=O)O` [arachidonic acid], for which the “critical micellar concentration (CMC)” value in data set [1] (ref 46) was 73 µM; in data set [1] (ref 47), ~ 30 μM.
In the case of R-(−)-deprenyl hydrochloride, the “inhibition of MAO activity in NS-1 cells” value in data set [2] is listed as greater than 90%.
As to `CCCCC/C=C\C/C=C\C/C=C\C/C=C\CCCCOC(CO)CO` [Noladin ether], the concentration for half-maximal inhibition (IC50) on recombinant human MAO-B [3] (setting [8]) came to 18.2 ± 1.45 µM. In addition, the solubility issues entry in data set [4] was “did not show any solubility issues”.
As for `CCCCC/C=C\C/C=C\C/C=C\C/C=C\CCCC(=O)NCCO` [Anandamide], the IC50 was 40 ± 4.6 µM on recombinant human MAO-B [3] and greater than 100 µM on recombinant human MAO-A.
As for `CCCCC/C=C\C/C=C\C/C=C\C/C=C\CCCC(=O)OCCN` [Virodhamine], the “MAO-B Type of Inhibition” value on recombinant human MAO-B [5] (Lineweaver-Burk analysis and dialysis) was “mixed mechanism/irreversible binding; also recorded: mixed enzyme inhibition mechanism”. Moreover, the Ki at recombinant human MAO-B [5] (read-out: MAO-B Ki (μM) ± S.D., kynuramine 1.90 to 500 μM, mean ± S.D. of triplicate) is 0.258 ± 0.037 µM. For the same molecule, the “nature of binding with MAO-B (reversibility)” value on recombinant human MAO-B [6] (equilibrium dialysis overnight) is on record as “irreversible”. For the same molecule, the “enzyme activity recovered after overnight dialysis” value at recombinant human MAO-B [6] (virodhamine 10.0 μM, 20 min at 37 °C, dialysis 14-16 h at 4 °C) is 2.644 ± 0.450%. For the same molecule, the “inhibition of catalytic activity before dialysis” value at recombinant human MAO-B [6] (virodhamine 10.0 μM, 20 min incubation) is “almost complete inhibition”. Besides, the “fold greater inhibition of MAO-B compared to MAO-A” value on recombinant human MAO-B [3] (ratio of IC50 MAO-A / MAO-B) was ~ 55 fold and > 54 fold. For the same molecule, the IC50 on recombinant human MAO-B [3] (setting [8]) came to 0.71 ± 0.04 µM. In addition, at recombinant human MAO-B [7] (0.25 μM virodhamine, pre-incubation 0-15 min), the “inhibition of MAO-B after pre-incubation” value is listed as 55-70%. Moreover, at recombinant human MAO-B [7] (pre-incubation 0-15 min, virodhamine 2.5 μM, deprenyl 0.100 μM), the “time dependence of MAO-B inhibition” value is recorded as “time-dependent”. In addition, on recombinant human MAO-B [7] (virodhamine 2.5 μM), the “inhibition of the enzyme activity at the concentration chosen” value is listed as greater than 60%.
On to `CCCCCCCC/C=C\CCCCCCCC(=O)NCCO` [Oleylethanolamide], for which, at recombinant human MAO-B [3] (kynuramine 50 μM, test compounds 0.01 to 100 μM, mean ± S.D. of triplicate), the “MAO-B IC50 (μM) ± S.D.” value is reported as “no activity”. For the same molecule, at recombinant human MAO-B [3] (setting [8]), the IC50 was greater than 100 µM. Further, the “MAO-A IC50 (μM) ± S.D.” value at recombinant human MAO-A (kynuramine 80 μM, test compounds 0.01 to 100 μM, mean ± S.D. of triplicate) is “no activity”.
As to `CCCCC/C=C\C/C=C\C/C=C\C/C=C\CCCC(=O)NCC(=O)O` [NA-glycine, N-arachidonyl-glycine], the “critical micellar concentration (CMC)” value in data set [1] (ref 48) is greater than 100 µM.
`CCCCC/C=C\C/C=C\C/C=C\C/C=C\CCCC(=O)N[C@H](C)CO` [(R)-(+)-Methanandamide]: the IC50 at recombinant human MAO-B [3] (setting [8]) came to 51.1 ± 1.3 µM. Besides, in data set [4], the solubility issues entry is on record as “did not show any solubility issues”.
As to `CCCCC/C=C\C/C=C\C/C=C\C/C=C\CCCC(=O)OC(CO)CO` [2-AG, 2-arachidonoylglycerol], in data set [1] (ref 48), the “critical micellar concentration (CMC)” value was 4.2 ± 0.5 µM. The values for the 50% inhibitory concentration (IC50) on recombinant human MAO-B [3] and at recombinant human MAO-A were 50.5 ± 0.515 µM and greater than 100 µM, respectively. The solubility issues result in data set [4] is “did not show any solubility issues”.
